These results are taken from publication PMC3954503 (Journal of Medicinal Chemistry, 2014).

In one data set the test system is tRNA. The conditions noted are these: previously found; cited from earlier work.
Data set [1] deals with pseudotyped HIV-1 virions. Nature of the data set: Single-round infectivity assay with pseudotyped HIV-1. The format is cell-based.
Data set [2] concerns HIV-1 FSS RNA upper stem-loop. As to conditions: conditions (a) HBS buffer; ref [35]; cited from earlier work.
A further data set deals with HIV-1 FSS RNA. The conditions noted are these: read-out: KD for HIV-1 FSS; ref [31]; cited from earlier work.
Data set [3] relates to HEK 293FT cells. Nature of the data set: WST-1 cell viability assay. In kind it is cell-based, human. The conditions noted are these: 24 h. The procedure, abridged:
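HEK 293FT cells grown to 80% confluence in 96-well plates (DMEM, 10% FBS, 37 °C). Test compound (up to 0.5 mM) or sterile water control added in triplicate for 24 h at 37 °C. Premix WST-1 reagent then added for 2 h at 37 °C. Absorbance at 450 minus 690 nm, blank-corrected, plotted against concentration; mean of three with SD.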

Data set [4] has as its system pDualHIV(0) transfected HEK 293FT cells. In words: Dual-luciferase control assay, pDualHIV. In kind it is cell-based, human. In a few lines: (§1)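 HEK 293FT cells plated at 1.5 × 10^4 cells/well 6 h before transfection, in DMEM with 10% FBS. Transfected with 0.2 μg reporter plasmid (lipofectamine 2000). At 5 h, test compound (0–50 μM) added in triplicate for 36 h at 37 °C. Cells PBS-washed and lysed; Rluc and Fluc read by dual-luciferase assay. Fluc/Rluc ratio expressed relative to untreated cells, set to 100%.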

The test system of data set [5] is HEK 293FT cells. Nature of the data set: Cell permeation by fluorescence microscopy. In kind it is cell-based, human. The conditions noted are these: HEK 293FT, 50, 100, 200, and 500 μM for 12 h. The procedure, abridged:
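HEK 293FT cells grown to 80% confluence at 37 °C, 5% CO2, in DMEM with 10% FBS and 1% penicillin-streptomycin. Cells exposed to test compound for 12 h (methods give 50 μM; the text lists 50–500 μM). Washed twice with PBS to remove surface-bound compound, then imaged in buffer by fluorescence microscopy with 358-nm excitation and 460-nm emission filters.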

In the next data set the test system is HTLV-2 FSS RNA. In words: SPR binding to HTLV-2 FSS RNA. As to conditions: concentrations up to 3 μM; HBS buffer. The procedure, abridged: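 SPR on a CM5 chip with about 2000 RU streptavidin, immobilized by EDC/NHS. 5′-Biotin HTLV-2 FSS RNA (500 nM) captured to about 300–1200 RU; the biotin-blocked flow cell served as reference. Test compound flowed at varying concentrations in HBS (0.01 M HEPES, 0.150 M NaCl, pH 7.4) at 60 μL/min. Each concentration injected at least twice; sensorgrams reference-subtracted and blank-corrected.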
In general terms: In SPR one partner is held on a chip, and binding of the other changes the refractive index at the surface.

In a further data set the test system is HIV-1 FSS DNA. In words: Fluorescence titration with HIV-1 FSS DNA. As to conditions: by fluorescence. In kind it is binding. The procedure, abridged: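 Fluorescence titration in 20 mM HEPES, 150 mM NaCl, with test compound at 1 μM. HIV-1 FSS RNA (10 μM stock) or FSS DNA (40 μM stock) titrated in. Each addition mixed, then 10 min to equilibrate. Benzo[g]quinoline fluorescence quenching read three times, 1 min apart, and corrected for dilution to give KD. Selectivity compares the FSS RNA and FSS DNA KDs.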

In data set [6] the test system is Gag:Gag-Pol ratio in pseudotyped virions. In words: Western blot of isolated viral particles for RT and p24. In kind it is cell-based, HIV-1. The conditions noted are these: for RT in unprocessed Gag-Pol (p160) relative to mature RT (p66 + p51) / amount of RT relative to capsid protein p24: Western blot of viral particles; for amount of RT relative to capsid protein p24: as a function of added compound. In a few lines: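 HEK293T producer cells co-transfected with env-deleted, GFP-carrying HIV-1NL4–3 proviral vector and VSV-G vector (1:0.5, Fugene HD). Test compound added 4 h post-transfection; virions collected from media at 24 h through a 0.45-μm filter. Equal p24-ELISA loads were pelleted through a 20% sucrose cushion at 100,000g, then Western blotted for RT and p24.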
(In western blotting, separated proteins are transferred to a membrane and probed.)

Data set [7] relates to HIV-1 FSS RNA upper stem-loop. In words: SPR binding to immobilized HIV-1 FSS RNA upper stem-loop. The conditions noted are these: for increased affinity over 2 and 3 / weaker binding / decrease in affinity relative to dimers 4 and 5: SPR KD ratio. In a few lines:
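Streptavidin (about 2000 RU) on a CM5 chip; 5′-biotin HIV-1 FSS RNA (500 nM) captured once at about 300 RU and once at about 1200 RU, against a biotin-blocked reference cell. Compound series run in (a) HBS pH 7.4 at 60 μL/min or (b) HEPES/NaCl/MgCl2/Tween-20 at 50 μL/min, each injection at least twice. For (a), ≥5 sensorgrams globally fit to a 1:1 Langmuir model; for (b), individual fits; ka, kd, KD derived.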

For data set [8], the system named is HIV-1 FSS-dependent −1 frameshifting in HEK 293FT cells. In words: Dual-luciferase frameshift assay, pDualHIV. In kind it is cell-based, human. As to conditions: pDualHIV(−1). In a few lines:
as §1

Setting [9] is: conditions (a) HBS buffer (0.01 M HEPES, 0.150 M NaCl, pH = 7.4), global fit.
The mark [10] stands for this setting: conditions (b) 20 mM HEPES, 150 mM NaCl, 5 mM MgCl2, 0.005% Tween-20.

By Kd is commonly meant the free concentration of one partner at which half of the binding sites on the other are occupied at equilibrium, for simple one-to-one binding.

Like-named read-outs stand apart in the source and are kept apart here.

Consider `CCc1nc2ccccc2cc1C(=O)N[C@@H](C/C=C/C[C@H](NC(=O)c1cc2ccccc2nc1CC)C(=O)N1CCC[C@H]1C(=O)N[C@@H](Cc1ccccc1)C(=O)NCCCN)C(=O)N1CCC[C@H]1C(=O)N[C@@H](Cc1ccccc1)C(=O)NCCCN` [Compound 3], for which, in the data set on tRNA, the “affinity for tRNA” value is listed as “no measurable affinity”. For the same molecule, in data set [1] (preliminary experiments (data not shown)), the “activity in pseudotyped HIV-1 assay” value is recorded as “no activity”. For the same molecule, in data set [2], the “association rate, ka” value is on record as 1.62 × 10^3 M^–1s^-1 and the dissociation rate kd is 7.5 × 10^–3 s^–1.

Take `COc1cccc2c1C(=O)c1c(O)c3c(c(O)c1C2=O)C[C@@](O)(C(=O)CO)C[C@@H]3O[C@H]1C[C@H](N)[C@H](O)[C@H](C)O1` [Doxorubicin]: on HIV-1 FSS RNA, the Kd was 2.8 µM.

As for `CCc1nc2cc3ccccc3cc2cc1C(=O)N[C@@H](C/C=C/C[C@H](NC(=O)c1cc2cc3ccccc3cc2nc1CC)C(=O)N1CCC[C@H]1C(=O)N[C@@H](Cc1ccccc1)C(=O)NCCCN)C(=O)N1CCC[C@H]1C(=O)N[C@@H](Cc1ccccc1)C(=O)NCCCN` [Compound 5], in the data set on HEK 293FT cells [3], the “concentrations at which no significant toxicity occurred” value was “below 60 μM”. The “change in Fluc to Rluc ratio relative to untreated cells” value in data set [4] is given as “No change”. Also, in the data set with HEK 293FT cells [5], the “cell penetration (internalization)” value is given as “internalized”. The “binding to HTLV-2 FSS by SPR” value in the data set on HTLV-2 FSS RNA was “no binding was observed”. In addition, the “selectivity for FSS RNA vs FSS DNA” value in the data set with HIV-1 FSS DNA is reported as “no selectivity”. Besides, in data set [6], the “lower concentration than RG501 for roughly equivalent increase in RT” value is recorded as 37.5 fold, the “RT in unprocessed Gag-Pol (p160) relative to mature RT (p66 + p51)” value is “increased significantly” and the “amount of RT relative to capsid protein p24” value is “increasing amounts of RT”. For the same molecule, the “increased affinity over 2 and 3” value in data set [7] is “approximately 50 fold”. Further, in data set [7] (setting [9]), the “association rate, ka” value is “(3.99 ± 0.37) × 10^4 M^–1s^-1” and the dissociation rate kd result is “(3.75 ± 0.12) × 10^–3 s^–1”. In addition, in data set [7] (setting [10]), the “association rate, ka” value is given as “(3.68 ± 1.45) × 10^4 M^–1s^-1” and the dissociation rate kd result is given as “(3.46 ± 2.05) × 10^–3 s^–1”.

On to `NCCCNC(=O)[C@H](Cc1ccccc1)NC(=O)[C@@H]1CCCN1C(=O)[C@@H](N)C/C=C/C[C@H](N)C(=O)N1CCC[C@H]1C(=O)N[C@@H](Cc1ccccc1)C(=O)NCCCN` [Compound 10], for which the decrease in infectivity entry in data set [1] (40 μM, producer cells treated) is “modest decrease”. Also, in [8] (at 50 μM, 36 h), the “increase in Fluc to Rluc ratio (−1 PRF)” value is “no significant effect”. Also, the “binding to HIV-1 FSS RNA by SPR (qualitative)” value in [7] is “completely abrogated binding”. For the same molecule, in data set [7] (conditions a, b (both buffers)), the “association rate, ka” value was “none obsd”; the “dissociation constant, KD” value is given as “none obsd”; the dissociation rate kd entry is recorded as “none obsd”.

`CCc1nc2cc3ccccc3cc2cc1C(=O)N[C@@H](CSSC[C@H](NC(=O)c1cc2cc3ccccc3cc2nc1CC)C(=O)N1CCC[C@H]1C(=O)N[C@@H](Cc1ccccc1)C(=O)NCCCN)C(=O)N1CCC[C@H]1C(=O)N[C@@H](Cc1ccccc1)C(=O)NCCCN` [Compound 11]: the “concentrations at which compound proved toxic” value in the data set on HEK 293FT cells [3] is recorded as “above 10 μM”. The “stimulation of HIV-1 frameshifting” value in data set [8] (concentrations above 10 µM not examined) is on record as “approximately 25%”. The “cell penetration (internalization)” value in the data set with HEK 293FT cells [5] was “internalized”. Moreover, in the data set with HTLV-2 FSS RNA, the “binding to HTLV-2 FSS by SPR” value is recorded as “no binding was observed”. Moreover, in data set [7], the “weaker binding / decrease in affinity relative to dimers 4 and 5” value is ~7 fold. Further, in data set [7] (setting [9]), the “association rate, ka” value is “(1.07 ± 0.07) × 10^4 M^–1s^-1” and the dissociation rate kd entry is on record as “(7.92 ± 0.53) × 10^–3 s^–1”.

For the molecule `CCc1nc2cc3ccccc3cc2cc1C(=O)N[C@@H](C/C=C/C[C@H](N)C(=O)N1CCC[C@H]1C(=O)N[C@@H](Cc1ccccc1)C(=O)NCCCN)C(=O)N1CCC[C@H]1C(=O)N[C@@H](Cc1ccccc1)C(=O)NCCCN` [Compound 8], the “weaker binding / decrease in affinity relative to dimers 4 and 5” value in data set [7] came to 30 fold. Further, in [7] (setting [9]), the “association rate, ka” value is “(7.71 ± 4.9) × 10^3 M^–1s^-1” and the dissociation rate kd entry is “(1.63 ± 1.12) × 10^–1 s^–1”.

With “2-ethyl benzo[g]quinoline carboxylic acid”, the “binding to HIV-1 FSS RNA by SPR (qualitative)” value in data set [7] is reported as “No binding was observed”.

Take `CCc1nc2cc3ccccc3cc2cc1C(=O)N[C@@H](C/C=C\C[C@H](NC(=O)c1cc2cc3ccccc3cc2nc1CC)C(=O)N1CCC[C@H]1C(=O)N[C@@H](Cc1ccccc1)C(=O)NCCCN)C(=O)N1CCC[C@H]1C(=O)N[C@@H](Cc1ccccc1)C(=O)NCCCN` [Compound 4]: the “concentrations at which no significant toxicity occurred” value in the data set with HEK 293FT cells [3] was “below 60 μM”. Further, the “change in Fluc to Rluc ratio relative to untreated cells” value in data set [4] is given as “No change”. In the data set with HEK 293FT cells [5], the “cell penetration (internalization)” value is given as “internalized”. Besides, the “binding to HTLV-2 FSS by SPR” value with HTLV-2 FSS RNA is “no binding was observed”. Further, in [6], the “lower concentration than RG501 for roughly equivalent increase in RT” value was 37.5 fold, the “RT in unprocessed Gag-Pol (p160) relative to mature RT (p66 + p51)” value is given as “increased significantly” and the “amount of RT relative to capsid protein p24” value is given as “increasing amounts of RT”. In addition, the “increased affinity over 2 and 3” value in data set [7] is “approximately 50 fold”. In [7] (setting [9]), the “association rate, ka” value is listed as “(4.25 ± 0.22) × 10^4 M^–1s^-1” and the dissociation rate kd result was “(4.11 ± 0.02) × 10^–3 s^–1”. Also, in [7] (setting [10]), the “association rate, ka” value is given as “(2.17 ± 0.77) × 10^4 M^–1s^-1” and the dissociation rate kd entry is on record as “(1.35 ± 0.03) × 10^–3 s^–1”. The Kd in data set [7] (read-out: affinity (KD) for HIV-1 FSS by SPR, HBS buffer) is 0.089 µM.

On to `C=CC[C@H](NC(=O)c1cc2cc3ccccc3cc2nc1CC)C(=O)N1CCC[C@H]1C(=O)N[C@@H](Cc1ccccc1)C(=O)NCCCN` [Compound 6], for which the “weaker binding / decrease in affinity relative to dimers 4 and 5” value in data set [7] is listed as 200 fold. In addition, in data set [7] (setting [9]), the “association rate, ka” value was “(1.16 ± 0.06) × 10^3 M^–1s^-1” and the dissociation rate kd result is on record as “(2.25 ± 0.01) × 10^–2 s^–1”.

As to `CCc1nc2cc3ccccc3cc2cc1C(=O)N[C@@H](C/C=C\C[C@H](N)C(=O)N1CCC[C@H]1C(=O)N[C@@H](Cc1ccccc1)C(=O)NCCCN)C(=O)N1CCC[C@H]1C(=O)N[C@@H](Cc1ccccc1)C(=O)NCCCN` [Compound 7], the “weaker binding / decrease in affinity relative to dimers 4 and 5” value in data set [7] is listed as “approximately 200 fold”. In data set [7] (setting [9]), the “association rate, ka” value is on record as “(4.58 ± 1.27) × 10^3 M^–1s^-1” and the dissociation rate kd entry is reported as “(1.21 ± 0.00) × 10^–2 s^–1”.
